Assay outcomes as filed in PubChem BioAssay.
TRAIL sens C8: caspase-8 TRAIL sensitization. 1% of 360,000 active. NB7+C8 cells + TRAIL, ATPlite viability luminescence. inhibition (viability loss, TRAIL sensitization), % at 10 µM;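 active means compounds causing at least 50% loss of cell viability in the single-dose screen, relative to plate controls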
FLuc stim CS: affects firefly luciferase, flagging false hits in luciferase stimulation screens. ATPlite luciferase biochemical, luminescence, 10 min; 0 = ATP-free wells, 1 = DMSO control. 200,000 tested, under 10 active. activation factor at 10 µM. P08659;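 active means luciferase activation factor, scaled between plate controls, of at least 2 with compound at 10 µM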
Target sequence (P08659 whole entry, looked up): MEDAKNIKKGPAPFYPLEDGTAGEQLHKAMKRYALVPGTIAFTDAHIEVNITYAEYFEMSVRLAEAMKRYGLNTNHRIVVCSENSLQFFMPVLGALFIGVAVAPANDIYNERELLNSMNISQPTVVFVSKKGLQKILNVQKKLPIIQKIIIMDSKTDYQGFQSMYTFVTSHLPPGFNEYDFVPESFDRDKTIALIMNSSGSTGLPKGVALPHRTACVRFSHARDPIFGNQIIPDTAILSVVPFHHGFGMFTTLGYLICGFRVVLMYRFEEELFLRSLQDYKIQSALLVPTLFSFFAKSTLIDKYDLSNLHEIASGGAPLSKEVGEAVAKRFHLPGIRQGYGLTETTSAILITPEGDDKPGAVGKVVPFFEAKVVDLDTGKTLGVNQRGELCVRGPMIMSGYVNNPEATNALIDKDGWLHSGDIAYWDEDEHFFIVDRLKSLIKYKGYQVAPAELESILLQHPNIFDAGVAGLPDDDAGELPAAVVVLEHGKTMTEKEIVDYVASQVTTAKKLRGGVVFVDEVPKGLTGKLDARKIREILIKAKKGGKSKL
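System: Luciferase/luciferin detection reagent, cell-free biochemical luciferase assay | Medium: PBS buffer for ATP | Dosing: Test compounds dosed from 2 mM stocks in 100% DMSO | Timing: 10 min at ambient temperature | Signal: Luminescence measurement of luciferase light output | Evaluation: Luciferase activation, seen as luminescence increase over controls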
FLuc inhib CS: counter-screen for luciferase assay inhibitors: firefly luciferase inhibition; P08659; ATPLite firefly luciferase biochemical luminescence, 10 min; inhibition, % at 10 µM; 1.5% of 200,000 active;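 active means inhibition above about 50% when tested at 10 µM, limit read from the data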
PPC-1+TRAIL kill: kills PPC-1 cancer cells in the presence of TRAIL; PPC-1 cells + TRAIL, ATPLite viability luminescence; cell killing (% activity), % at 4 µM or 5 µM; 0.41% of 220,000 active; AID 1443;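 active means cell killing above 50% in the first pass at 4 µM, then a duplicate retest at 5 µM averaging 50% or more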;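 further: plate controls were cells with TRAIL plus DMSO for no effect and medium-only wells lacking cells for full effect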
HSP90 refold inh: HSP90 refolding inhibition in rabbit reticulocyte lysate; inhibition, % at 5.6 µM; luciferase refolding luminescence, 3 h; AID 1789; 0.91% of 290,000 active;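 active means inhibition above the screen-wide mean plus 3 SD, computed separately per campaign, cut at about 16% in these data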;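 further: 0% = DMSO wells and 100% = 60 µM geldanamycin wells; inhibitors lower the luminescence because luciferase stays unfolded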
Numbers without * were called inactive; . = no result given. Most compounds without a hit are left out; they make up all but 2% or so of the library.

SMILES	TRAIL sens C8	FLuc stim CS	FLuc inhib CS	PPC-1+TRAIL kill	HSP90 refold inh
O=C(Nc1nc(-c2cccs2)cs1)c1ccco1	-2.6	0.5	53.3*	25.5	0.1
COc1cc(C(=O)NCc2nnc(SCC(=O)N3CCOCC3)o2)cc(OC)c1OC	-6.6	1.1	-5.7	-2.9	2.9
O=C(Nc1cc2nn(-c3ccccc3)nc2cc1Cl)c1ccco1	23.6	0.9	6.9	12.4	-2.3
Cc1nonc1C(=O)N/N=C/c1ccc(O)cc1O	56.3*	0.9	6.5	.	-0.1
CSc1nsc(SCC(=O)Nc2ccccc2F)n1	-10.3	.	.	.	6.8
Cc1oc(-c2cccc(Cl)c2)nc1CN1CCC(C(=O)NCCCN2CCCC2=O)CC1	4.0	1.1	-11.8	-6.5	11.2
CN(C)C(=O)c1ccc(NC(=O)CN2C(=O)NC3(CCCc4ccccc43)C2=O)cc1 (stereo not drawn)	-0.4	.	.	.	.
COc1ccc(-c2nc3ccccc3c(=O)n2NC(=O)c2cccnc2Cl)cc1OC	0.1	1.1	-5.2	-0.7	-0.8
O=C(N/N=C/c1ccccc1)c1n[nH]c2c1CCCC2	27.9	0.3	74.6*	41.0	5.3
O=C1NC(=S)S/C1=C/c1ccc(N2CCOCC2)o1	16.9	0.4	64.0*	25.3	-0.2
O=C(C#Cc1ccccc1)c1ccccc1	93.2*	.	.	.	.
Cc1cc(C(=O)CSc2nnc(-c3ccccc3)o2)c(C)n1CC1COc2ccccc2O1 (stereo not drawn)	6.9	1.1	-5.4	16.1	16.5*
COc1ccc(NC(=O)CN(C)C(=O)c2c(-c3c(F)cccc3Cl)noc2C)cc1	-1.2	.	.	.	.
N/C(=N\OC(=O)c1ccc2ccccc2c1)c1ccccc1Cl	92.9*	.	.	.	0.0
CC1(C(=O)NS(=O)(=O)c2cccc(C#N)c2)CCN1C(=O)Cc1ccccc1 (stereo not drawn)	-5.0	.	.	.	.
COc1ccccc1N1CCN(Cc2ccc(O)c3ncccc23)CC1	65.2*	1	-3.7	31.3	4.4
Cc1cc(C)n(-c2nc(Nc3ccccc3C(F)(F)F)nc(-n3nc(C)cc3C)n2)n1	57.2*	1.1	-6.7	17.1	2.7
Cn1cccc1/C=N/n1c(-c2ccc(C(C)(C)C)cc2)n[nH]c1=S	53.8*	0.9	7.0	23.7	5.0
O=C(CCS(=O)(=O)c1ccccc1)N1CCN(c2ccccc2)CC1	-5.8	.	.	.	3.3
COc1cc2cnc(-c3ccccc3)cc2cc1OC	6.8	.	.	.	.
COc1ccc(/C=N/N2CCOCC2)cc1Cn1cc([N+](=O)[O-])cn1	-4.9	.	.	4.9	-4.0
Cc1nn(Cc2ccccc2)c(Cl)c1/C=C/C(=O)OC(C(=O)NC(N)=O)C(C)C (stereo not drawn)	-3.8	1.1	-7.3	10.8	3.5
CC(=O)c1ccc(NC(=O)c2ccn[nH]2)cc1	47.9	0.4	60.3*	26.6	4.1
COc1ccc(OC)c(/C=N/NC(=O)c2[nH]ncc2Br)c1	-9.0	.	.	10.0	3.1
Cc1ccc(C(=O)Oc2ccccc2N2C(=O)C3C4CCC(C4)C3C2=O)cc1 (stereo not drawn)	3.7	1.1	-6.1	7.3	-2.0
SMILES	TRAIL sens C8	FLuc stim CS	FLuc inhib CS	PPC-1+TRAIL kill	HSP90 refold inh
CCCN1CCN(CC(=O)NCC(=O)Nc2cccc(C)c2C)CC1	-20.1	.	.	.	.
COC(=O)[C@@H]1Cc2c([nH]c3ccccc23)C(C)(C)N1C(=O)CCl	95.6*	.	.	.	0.1
N/C(=N\OC(=O)c1ccc(Cl)cc1)c1cccnc1	91.0*	0.1	94.3*	26.4	0.2
CC(=O)c1cccc(-c2ccnc3c2CC(C(=O)Nc2ccc(Cl)c(C(F)(F)F)c2)O3)c1 (stereo not drawn)	4.5	.	.	.	.
COc1ccc(C(=O)COC(=O)c2cccnc2Cl)c(OC)c1	1.3	0.7	31.0	9.0	-0.9
Cc1nn(Cc2ccc(Cl)cc2Cl)c(C)c1NC(=O)CCl	89.5*	1	-0.9	10.1	1.6
O=C(COC(=O)c1cccc(S(=O)(=O)NCc2ccccc2)c1)c1ccc2c(c1)OCCO2	-0.4	0.5	53.5*	30.5	3.1
CCCCCC(=O)Nc1nc(C)c(-c2csc(Nc3ccccc3OC)n2)s1	15.0	1.1	-10.4	10.5	5.4
O=C(NC(=S)Nc1cc(Cl)ccc1Cl)c1ccco1	-11.0	.	.	.	.
CCOc1ccc(/C=C/C(=O)c2c(O)c3ccccc3oc2=O)cc1	22.1	0.3	67.3*	15.7	-5.1
O=C1c2ccccc2NC(c2ccccc2)N1/N=C/c1ccccc1 (stereo not drawn)	54.7*	1	3.1	36.0	1.6
